# Screening data deposited in PubChem by Johns Hopkins Ion Channel Center.
# In the library only some 3.7% were active in any assay of this set; here they are far more common.
# hERG rescue = shields human hERG channel from block by proarrhythmic agents; activation (rescue from dofetilide block), less the hit threshold, % at 10 µM; actives 0.51% (n = 310,000); CHO-hERG, FluxOR thallium flux, dofetilide IC70 present;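 active means activation above the mean of controls blocked by dofetilide plus 5 SD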;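 further: thallium influx through hERG after potassium depolarization seen as dye fluorescence rise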
# KCNK3 block = human KCNK3 channel inhibition, primary screen. CHO-KCNK3 thallium flux, FluxOR fluorescence; hits give low values. actives 0.84% (n = 340,000). B-score at 10 µM;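 active means B-score under library mean minus 4 SD, starting fluorescence ratio at most library mean plus 5 SD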;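 further: more negative B-score means stronger inhibition of thallium flux through KCNK3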
# Kir21 inh = inhibitors of mouse Kir2.1 inward-rectifier potassium channel. P35561. HEK293-Kir2.1, FluxOR thallium flux fluorescence; hits give low values. B-score at 10 µM. actives 0.85% (n = 310,000). AID 1672;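 active means fluorescence ratio B-score at or below minus 3 SD of library scores, with starting-brightness B-score within 2 SD, cut at about -4.2 in these data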;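 further: channel flux triggered by added potassium and thallium sulfate stimulus; B-score of peak minus minimum fluorescence over baseline after thallium stimulus; more negative B-score means stronger Kir2.1 block with less thallium influx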
# Target sequence (P35561 whole entry, looked up): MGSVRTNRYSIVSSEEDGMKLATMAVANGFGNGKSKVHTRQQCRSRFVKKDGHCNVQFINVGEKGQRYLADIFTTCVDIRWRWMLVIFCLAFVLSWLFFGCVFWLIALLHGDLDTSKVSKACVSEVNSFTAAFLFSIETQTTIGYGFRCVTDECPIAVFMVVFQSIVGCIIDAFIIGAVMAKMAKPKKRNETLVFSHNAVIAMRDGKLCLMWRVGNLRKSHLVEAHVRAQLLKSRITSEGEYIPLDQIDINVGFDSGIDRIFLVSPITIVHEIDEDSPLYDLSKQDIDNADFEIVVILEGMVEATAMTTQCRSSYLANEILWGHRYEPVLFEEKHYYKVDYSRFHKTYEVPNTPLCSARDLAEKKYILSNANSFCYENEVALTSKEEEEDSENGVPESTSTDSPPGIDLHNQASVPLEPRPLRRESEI
# KCNQ1 block = inhibitors of human KCNQ1 potassium channel | P51787 | CHO-K1 KCNQ1, FluxOR thallium flux fluorescence; hits give high values | B-score at 10 µM | actives 1.3% (n = 310,000);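 active means compounds whose thallium flux B-score, printed positive for inhibition, exceeds three library SD while starting fluorescence stays within three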;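 further: channel opened by potassium depolarization with thallium stimulus after 20 min compound exposure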
# KCNQ1 pot = potentiates or activates the human KCNQ1 potassium channel | B-score at 10 µM | P51787 | CHO-K1 KCNQ1, thallium flux FluxOR fluorescence; hits give high values | actives 0.35% (n = 310,000);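 active means fluorescence ratio B-score, a plate-corrected score, at least three library SD, with initial intensity B-score within 5 SD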
#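 Assay system: CHO-K1 cells stably expressing KCNQ1; Medium: assay buffer with matched DMSO; Also added: K+/Tl+ depolarizing stimulus; Dosing: single dose; Timing: dye 90 min, compound 20 min, room temperature; Measured by: kinetic FluxOR thallium fluorescence, 10-s 1-Hz baseline, 110-s post-stimulus read; Read-out: peak-minus-minimum fluorescence over initial fluorescence, negative-control normalized, B-scored.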
# KCNK9 block = blocks the human KCNK9 two-pore domain potassium channel. AID 488922. actives 1.2% (n = 310,000). B-score at 10 µM. HEK293 KCNK9, FluxOR thallium flux fluorescence; hits give low values;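 active means ratio B-score over 3 SD below the library mean, with starting fluorescence within 5 SD of its mean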;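 further: negative B-score means less thallium flux so channel inhibition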
# KCNK9 block conf = confirmation of human KCNK9 potassium channel inhibitors; HEK293 KCNK9 cells, FluxOR thallium flux fluorescence; shares compounds with KCNK9 block; actives 43% (n = 4,900); inhibition, % at 10 µM;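 active means thallium signal inhibited by more than 5 SD of the compound-free buffer control wells, on both duplicate plates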;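 further: 0% = assay buffer control wells without compound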
# Kir21 sel = selectivity of KCNK9 modulators against mouse Kir2.1; shares compounds with KCNK9 block; Kir2.1 cells, FluxOR thallium flux fluorescence; inhibition, % at 10 µM; actives 4% (n = 4,900); AID 492993;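 active means thallium signal drop more than 5 SD beyond the mean of the no-compound control wells, seen in both duplicate plates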;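 further: signal is fluorescence rise after thallium addition divided by baseline fluorescence; plate controls were assay buffer only for no effect and full block by chlorpromazine control for full effect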
# HEK293 Tl ctr = second check of KCNK9 modulator effects in non-induced HEK293 cells; shares compounds with KCNK9 block; FluxOR thallium flux; inhibition, % at 10 µM; actives 40% (n = 4,900);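 active means thallium signal drop beyond 5 SD of the untreated control mean, on both duplicate plates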;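 further: plate controls were buffer only IC0 wells for no effect and SID17386958 at its maximal inhibitory level for full effect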
# An asterisk follows results filed as active; i = inactive; . = no result given.
SMILES,hERG rescue,KCNK3 block,Kir21 inh,KCNQ1 block,KCNQ1 pot,KCNK9 block,KCNK9 block conf,Kir21 sel,HEK293 Tl ctr
CCOC(=O)C1=C(C)N(CCCC(=O)O)C(=O)NC1c1ccccc1OC(=O)c1cccs1 (stereo unspecified),-5.8,.,1.3,i,i,i,.,.,.
O=C(NCC(=O)N1CCN(C(=O)c2ccco2)CC1)c1ccc(Br)cc1,-12.2,i,0.12,i,i,i,.,.,.
COc1cc2ccccc2cc1C(=O)N(CCN(C)C)c1nc2c(C)cccc2s1,-5.5,i,0.38,i,i,i,.,.,.
COc1cc(CNn2c(C)n[nH]c2=S)cc(Cl)c1OCc1ccc(F)cc1,-6.6,i,0.4,i,i,i,.,.,.
CCOC(=O)C(CSCc1ccccc1)NC(=O)OC(C)(C)C (stereo unspecified),-5.7,i,-4.31*,i,i,i,i,i,i
CC(C)(C)c1ccc(C(=O)N2CCN(CCNC(=O)C(=O)NCc3ccccc3)CC2)cc1,-5.7,i,0.03,i,i,i,.,.,.
Cc1cccc(NC(=O)CCc2ccccc2)c1C,-4.4,i,-1.36,i,i,i,.,.,.
Cc1ccc2nc(N3C(=O)C(O)=C(C(=O)c4ccc(C)o4)C3c3ccc(O)cc3)sc2c1 (stereo unspecified),.,i,.,.,.,.,.,.,.
CCCCCCCCC(=O)NNC(=O)c1c(O)c2ccccc2n(CCC)c1=O,-11.1,i,0.45,i,i,i,i,i,i
CSc1cnn(Cc2ccccc2)c(=O)c1SCc1ccccc1,-6.2,i,-4.56*,i,i,i,i,40.0%*,44.0%*
Cc1cc(C)cc(NC(=O)CN2C(=O)COc3ccc(S(=O)(=O)N4CCCC4)cc32)c1,-5.4,i,0.86,i,i,i,.,.,.
Cc1cccc2sc(N(CCN(C)C)C(=O)c3cc(Cl)sc3Cl)nc12,-10.4,i,0.04,i,i,i,i,i,i
O=S(=O)(c1ccccc1)N(CC(O)Cn1c2ccccc2c2ccccc21)c1ccccc1 (stereo unspecified),-12.6,i,-0.48,i,i,-11*,40.5%*,i,25.0%*
N#CC1=C(N)n2c(s/c(=C\c3ccco3)c2=O)=C(C#N)C1c1ccco1 (stereo unspecified),-6.7,i,-0.55,i,i,i,.,.,.
O=c1cc(CN2CCN(S(=O)(=O)c3cccc(Cl)c3)CC2)c2ccc(O)cc2o1,.,i,.,.,.,.,.,.,.
Cc1ccc(C)c(NC(=O)c2ccccc2Sc2ccc([N+](=O)[O-])cc2Cl)c1,-4.0,i,-0.02,i,i,-13.6*,61.0%*,i,47.0%*
COc1ccc(-c2csc(N(CC3CCCO3)C(=O)c3ccc(C)cc3)n2)cc1 (stereo unspecified),-10.8,i,-0.95,i,i,i,.,.,.
O=c1cc(C(F)(F)F)[nH]c(=S)n1-c1ccccc1,-3.4,i,2.2,i,i,i,.,.,.
CCOc1ccccc1NC(=O)N1CCC(C(=O)c2ccc(F)cc2)CC1,-19.5,i,-0.62,i,i,-10*,41.5%*,i,36.5%*
Cc1ccc(Cn2c(SCC(=O)N/N=C/c3ccc(C)o3)nc3ccccc32)cc1,-14.7,i,1.71,i,i,-20.8*,55.0%*,i,41.0%*
O=C(CCc1ccc(CCC(=O)c2cccs2)s1)c1cccs1,-10.8,i,0,i,i,-11.3*,57.0%*,i,38.0%*
CCc1ccc(NSc2ccccc2[N+](=O)[O-])cc1,-7.5,i,-1.11,i,i,-8.84*,42.0%*,i,28.0%*
O=C(OCCN1C(=O)c2ccccc2C1=O)c1cc(S(=O)(=O)N2CCOCC2)ccc1F,-8.9,i,-0.85,i,i,i,.,.,.
COC(=O)C1=C(N)Oc2cc(C)n(CC3CCCO3)c(=O)c2C1c1ccc(Cl)c(Cl)c1 (stereo unspecified),-12.7,i,-0.46,i,i,-9.05*,35.0%*,i,52.0%*
CCCNC(=O)c1ccc(N2CCC3(CC2)CC(c2ccccc2)=NO3)c([N+](=O)[O-])c1,-7.0,i,0.19,i,i,i,.,.,.
SMILES,hERG rescue,KCNK3 block,Kir21 inh,KCNQ1 block,KCNQ1 pot,KCNK9 block,KCNK9 block conf,Kir21 sel,HEK293 Tl ctr
Cc1ccc(O)c(C2=Nc3ccccc3C2(C)C)c1,-5.4,i,-0.15,i,i,i,.,.,.
Cc1ccc(N(Cc2cc3cccc(C)c3[nH]c2=O)S(=O)(=O)c2ccccc2)c(C)c1,-12.6,i,0.34,i,i,i,i,i,i
C=CCSc1nc(-c2ccc(OC)cc2)c(C#N)c(=O)n1CC=C,-7.8,i,-1.25,i,i,-8.73*,i,i,i
Cc1ccc(/C=C2/SC(=S)N(C3CCCCC3)C2=O)o1,-7.6,i,-0.19,i,i,i,i,i,i
CCN1CCN(Cc2c(O)ccc3c(=O)c(-c4ccccc4OC)coc23)CC1,-7.2,i,1.66,i,i,i,.,.,.
O=c1c(Cc2ccc(Cl)cc2)c(O)ccn1Cc1cccc(Cl)c1,-9.9,i,-0.19,i,i,i,i,i,i
CCOc1ccc(N2CC(C(=O)Nc3ccc4c(c3)OCO4)CC2=O)cc1 (stereo unspecified),-11.3,i,0.79,i,i,i,i,i,i
N#Cc1cnn2c(-c3cccc([N+](=O)[O-])c3)ccnc12,.,i,.,.,.,.,.,.,.
Cc1ccc2nc(NC(=S)NC(=O)c3ccco3)sc2c1,35.5*,i,-0.3,i,57*,i,i,i,i
COc1ccccc1NC(=O)CN(c1ccc(C23CC4CC(CC(C4)C2)C3)cc1)S(C)(=O)=O,-11.1,i,0.36,i,i,i,i,i,i
Fc1ccc(Cn2c(SCc3ccc(F)c(F)c3)nnc2C(F)(F)F)cc1,-18.4,i,-0.31,i,i,-8.95*,29.0%*,i,38.5%*
CNC(=O)c1ccc(NC(=O)C2CCN(c3ncnc4sc(C)c(C)c34)CC2)cc1,0.5,i,-0.21,i,i,i,.,.,.
Cc1ccccc1C(=O)Nc1sc(C)c(C)c1C(=O)c1ccccc1,-20.0,i,-2.35,8*,i,i,i,i,i
Cc1cc(C)cc(NC(=O)CN2CCCN(S(=O)(=O)c3ccc(Br)s3)CC2)c1,-18.8,-9.98*,-0.69,i,i,-16.2*,69.5%*,i,45.5%*
